According to ChEMBL document CHEMBL3600334, “Neolignans from Aristolochia fordiana Prevent Oxidative Stress-Induced Neuronal Death through Maintaining the Nrf2/HO-1 Pathway in HT22 Cells” (J Nat Prod, 2015):
The source made the active and inactive calls. No cut-off for these calls is given here.

What was measured:
HT-22 [1] = assay: Neuroprotective activity in mouse HT22 cells assessed as decrease of glutamate-induced decrease in Nrf2/HO-1 protein expression at 30 uM pretreated 30 mins before glutamate challenge measured after 12 hrs by Western blotting assay; type: functional, cell-based
HT-22 [2] = assay: Neuroprotective activity in mouse HT22 cells assessed as protection against glutamate-induced change in cell morphology at 1 to 30 uM pretreated 30 mins before glutamate challenge measured after 24 hrs by MTT assay; type: functional, cell-based; conditions: in the assay text read “by photomicroscopy” for “by MTT assay”
In short: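 HT22 cells given compounds 30 min before 2 mM glutamate for 24 h. Morphology then photographed under a photomicroscope.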

HT-22 [3] = assay: Neuroprotective activity in mouse HT22 cells assessed as decrease of glutamate-induced increase in LDH level at 30 uM pretreated 30 mins before glutamate challenge measured after 24 hrs
HT-22 [4] = assay: Neuroprotective activity in mouse HT22 cells assessed as decrease of glutamate-induced decrease in Bcl-2 protein expression at 30 uM pretreated […] by Western blotting assay
HT-22 [5] = assay: Neuroprotective activity in mouse HT22 cells assessed as protection against glutamate-induced cell death pretreated 30 mins before glutamate challenge measured after 24 hrs by MTT assay; type: functional, cell-based
In short: (§1)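 HT22 cells seeded 10 000/well, 24 h. Compounds (0.1% DMSO vehicle) added 30 min before 2 mM glutamate, then 24 h. MTT (5 mg/mL) 2 h at 37 °C, formazan in DMSO, OD 570 nm. Fold of untreated control; mean ± SD, n = 6.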

HT-22 [6] = assay: Neuroprotective activity in mouse HT22 cells assessed as decrease of glutamate-induced ROS production at 30 uM pretreated 30 mins before glutamate challenge measured after 12 hrs using H2DCF-DA staining by fluorescence assay; type: functional, cell-based
In short: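 HT22 cells given 30 μM compound 30 min before 2 mM glutamate for 12 h. After a PBS wash, stained with 10 μM H2-DCF-DA in serum-free medium, 25 min, 37 °C, dark. Cells photographed, then lysed in 1% Triton X-100/PBS 10 min at 37 °C. Fluorescence read at ex 490/em 525 nm, as percent of untreated control.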

HT-22 [7] = assay: Cytotoxicity against mouse HT22 cells assessed as […] at 30 uM after 24 hrs by MTT assay; type: cell-based; conditions: ht-22, 24 h
In short: (§2)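 HT22 mouse hippocampal cells in DMEM/10% FBS, 37 °C, 5% CO2, seeded 10 000 cells/well and grown 24 h. Compounds added from DMSO stock (0.1% DMSO vehicle) for 24 h. MTT (5 mg/mL) 2 h at 37 °C, formazan dissolved in DMSO, OD 570 nm. Expressed as fold of untreated control; n = 6 wells.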

HT-22 [8] = assay: Neuroprotective activity in mouse HT22 cells assessed as protection against glutamate-induced cell death at 1 to 30 uM pretreated 30 mins before glutamate challenge measured after 24 hrs by MTT assay; type: functional, cell-based; in short: as §1
HT-22 [9] = assay: Effect on Nrf2/HO-1 protein expression in mouse HT22 cells at 30 uM after 12 hrs by Western blotting assay
HT-22 [10] = assay: Cytotoxicity against mouse HT22 cells assessed as cell viability at 30 uM after 24 hrs by MTT assay; type: cell-based; conditions: ht-22, 24 h; in short: as §2

Row | SMILES | Activity (HT-22 [1]) | Activity (HT-22 [2]) | Activity (HT-22 [3]) | Activity (HT-22 [4]) | Activity (HT-22 [5]) | Activity (HT-22 [6]) | Activity (HT-22 [7]) | Activity (HT-22 [8]) | Activity (HT-22 [9]) | Activity (HT-22 [10])
1 | C/C=C/c1cc(OC)c2oc(-c3ccc(O)c(OC)c3)c(C)c2c1 | Active | Active | Active | Active | Dose-dependent effect | Active | Toxic | Active | inactive | Non-toxic
2 | C/C=C/c1cc(OC)c2oc(-c3ccc(O)cc3)c(C)c2c1 | Active | Active | Active | Active | Dose-dependent effect | Active |  | Active | inactive | Non-toxic
3 | COc1cc([C@H]2O[C@@H](c3ccc(O)c(OC)c3)[C@@H](C)[C@@H]2C)ccc1O | Active | Active | Active | Active | Dose-dependent effect | Active |  | Active | inactive | Non-toxic
4 | C/C=C/c1cc(OC)c2c(c1)[C@@H](C)[C@H](c1ccc(O)c(OC)c1)O2 [LICARINE A] | Active | Active | Active | Active | Dose-dependent effect | Active |  | Active | inactive | Non-toxic
5 | COc1cc([C@H]2O[C@@H](c3ccc(O)c(OC)c3)[C@H](C)[C@@H]2C)ccc1O [NECTANDRIN B] | Active | Active | Active | Active | Dose-dependent effect | Active |  | Active | inactive | Non-toxic
6 | C/C=C/c1ccc2oc(-c3ccc(O)cc3)c(C)c2c1 [RATANIAPHENOL II] | Active | Active | Active | Active | Dose-dependent effect | Active | Toxic | Active | inactive | Non-toxic
